Measured values pooled from the literature.
Protocols differ between the studies behind these lines.
ABL1 H396P phosphorylated: Tyrosine-protein kinase ABL1, phosphorylated (ABL1, Homo sapiens, UniProt P00519, H396P)
ABL1 H396P: Tyrosine-protein kinase ABL1 (ABL1, Homo sapiens, UniProt P00519, H396P)
ABL1 E255K phosphorylated: Tyrosine-protein kinase ABL1, phosphorylated (ABL1, Homo sapiens, UniProt P00519, E255K)
ABL1 F317I phosphorylated: Tyrosine-protein kinase ABL1, phosphorylated (ABL1, Homo sapiens, UniProt P00519, F317I)
ABL1 T315I non-phosphorylated: Tyrosine-protein kinase ABL1, non-phosphorylated (ABL1, Homo sapiens, UniProt P00519, T315I)
ABL1 non-phosphorylated: Tyrosine-protein kinase ABL1, non-phosphorylated (ABL1, Homo sapiens, UniProt P00519)
ABL1 Y253F phosphorylated: Tyrosine-protein kinase ABL1, phosphorylated (ABL1, Homo sapiens, UniProt P00519, Y253F)
ABL1 phosphorylated: Tyrosine-protein kinase ABL1, phosphorylated (ABL1, Homo sapiens, UniProt P00519)
ABL1 H396P non-phosphorylated: Tyrosine-protein kinase ABL1, non-phosphorylated (ABL1, Homo sapiens, UniProt P00519, H396P)

SMILES	target	test	conditions	remaining binding [%]
Nc1c(C(=O)NCc2ccc(C(=O)NCCCC3CCCCC3)cc2)cnn1-c1ccccc1	Tyrosine-protein kinase ABL1, non-phosphorylated (ABL1, Homo sapiens, UniProt P00519, Q252H)	cell-free assay, competition with immobilised ligand	0.1 µM	87
O=C(NCC1CCOCC1)c1n[nH]cc1NC(=O)c1c(F)cccc1F	ABL1 H396P phosphorylated	binding, competition with immobilised ligand	1 µM	93
COc1ncc2cc3ccccc3nc2c1C#N	Tyrosine-protein kinase ABL1, phosphorylated (ABL1, Homo sapiens, UniProt P00519, F317L)	cell-free assay, competition with immobilised ligand	5 µM	86
CN(CCCC(F)(F)F)c1nccc(-c2cnn3ncccc23)n1	ABL1 H396P	binding	1 µM	95
Cc1cnc(Nc2ccc(C(=O)N3CCC(N4CCCC4)CC3)cc2)nc1-c1cc2ccccc2s1	ABL1 E255K phosphorylated	binding, competition with immobilised ligand	1 µM	1.4
COc1cnc(Nc2cccc(S(N)(=O)=O)c2)nc1N1CCN(c2ccccc2)C(=O)C1	ABL1 E255K phosphorylated	binding, competition with immobilised ligand	1 µM	86
CC1CCCN1c1nccc(-c2cnn3ncccc23)n1 (stereo not drawn)	ABL1 H396P	binding	1 µM	80
Cc1c(C(=O)O)cc(-c2ccc(C3CCNCC3)cc2)c2ccc(-c3ccc(C(F)(F)F)cc3)cc12	ABL1 F317I phosphorylated	binding	1 µM	100
CN(c1nccc(-c2cnn3ncccc23)n1)C1CC1	Tyrosine-protein kinase ABL1 (ABL1, Homo sapiens, UniProt P00519, Y253F)	binding	1 µM	100
CC(C)(C)c1ccc(-c2nc(CBr)nn2-c2cccc(O)c2)cc1	Tyrosine-protein kinase ABL1, phosphorylated (ABL1, Homo sapiens, UniProt P00519, T315I)	cell-free assay, competition with immobilised ligand	10 µM	82
CNC(=O)[C@@H]1CC[C@@H](n2c(-c3ccc4cnccc4c3)nc3ccc(C(=O)NCc4cccc(C(N)=O)c4)cc32)C1	ABL1 T315I non-phosphorylated	binding, competition with immobilised ligand	1 µM	100
O=C(O)[C@H]1[C@H](Cn2nnc3ccccc3c2=O)CC[C@@H]1C(=O)c1ccc(OCCC2CCOCC2)cc1	ABL1 non-phosphorylated	cell-free assay, competition with immobilised ligand	1 µM	80
CCN1CCN(Cc2ccc(C(=O)Nc3ccc(C)c(Oc4ccc5c(c4)CC(=O)N5)c3)cc2C(F)(F)F)CC1	ABL1 E255K phosphorylated	binding, competition with immobilised ligand	1 µM	74
FC(F)(F)Oc1cccc(-c2cnc3ccc(-c4ccncc4)nn23)c1	ABL1 non-phosphorylated	cell-free assay, competition with immobilised ligand	5 µM	68
N[C@@H]1CCN(c2nccc(-c3cnn4ncccc34)n2)C1	Tyrosine-protein kinase ABL1 (ABL1, Homo sapiens, UniProt P00519, Q252H)	binding	1 µM	74
c1cncc(-c2cccc(Nc3nccc(NC4CCCCC4)n3)c2)c1	ABL1 Y253F phosphorylated	binding, competition with immobilised ligand	10 µM	12
COC(=O)Nc1nc2ccc(C(=O)c3ccccc3)cc2[nH]1	ABL1 E255K phosphorylated	cell-free assay, competition with immobilised ligand	10 µM	2.2
O=C(c1ccc(Nc2ncc(Cl)c(-c3ccc(Cl)s3)n2)cc1)N1CCC(N2CCCC2)CC1	ABL1 H396P phosphorylated	binding, competition with immobilised ligand	1 µM	4.3

SMILES	target	test	conditions	remaining binding [%]
COc1ccc2c(O[C@@H]3C[C@H]4C(=O)N[C@]5(C(=O)O)CC5/C=C\CCCCC[C@H](NC(=O)OC5CCCC5)C(=O)N4C3)cc(-c3csc(NC(=O)C(C)C)n3)nc2c1C (stereo partly drawn)	ABL1 phosphorylated	cell-free assay, competition with immobilised ligand	1 µM	93
O=C(Nc1c[nH]nc1C(=O)NC1CCNCC1)c1cc(F)cc(F)c1	ABL1 T315I non-phosphorylated	binding, competition with immobilised ligand	1 µM	100
O=C(c1ccc(Nc2nccc(-c3cc4ccccc4s3)n2)cc1)N1CCC(N2CCCC2)CC1	ABL1 H396P non-phosphorylated	binding, competition with immobilised ligand	1 µM	3.1
C=CC(=O)N1CCC(C(=O)NCC(=O)N2CCN(c3nc(-c4cnc(N)nc4C(F)F)nc(N4CCOCC4)n3)CC2)CC1	Tyrosine-protein kinase ABL1, phosphorylated (ABL1, Homo sapiens, UniProt P00519, M351T)	binding, competition with immobilised ligand	1 µM	99
COc1cnc(Nc2cccc(S(N)(=O)=O)c2)nc1N1CCN(c2ccccc2)CC1	ABL1 E255K phosphorylated	binding, competition with immobilised ligand	1 µM	84
O=C(NCCCN1CCOCC1)c1ccc(Nc2nccc(-c3cc4ccccc4s3)n2)cc1	ABL1 E255K phosphorylated	binding, competition with immobilised ligand	1 µM	45
c1cnn2ncc(-c3ccnc(N4CCC45COC5)n3)c2c1	Tyrosine-protein kinase ABL1 (ABL1, Homo sapiens, UniProt P00519, E255K)	binding	1 µM	63
Nc1ncc2c(n1)-c1c([nH]c3ccc(C#CC4CC4)cc13)CCCC2	ABL1 phosphorylated	binding, competition with immobilised ligand	1 µM	100
O=c1nc(-c2ccccn2)sc2ccccc12	ABL1 non-phosphorylated	binding, competition with immobilised ligand	1 µM	93
C[C@@H]1CCN(c2nccc(-c3cnn4ncccc34)n2)C1	ABL1 H396P	binding	1 µM	79
O=C(NCCCN1CCOCC1)c1ccc(Nc2ncc(Cl)c(-c3ccc(Cl)s3)n2)cc1	ABL1 H396P non-phosphorylated	binding, competition with immobilised ligand	1 µM	4.2
C[C@@H]1CN(c2cc(-c3nn(C)c4ccc(OC5(C)CC5)cc34)ncn2)C[C@H](C)O1	ABL1 F317I phosphorylated	binding	1 µM	75
Cc1cnn2ncc(-c3ccnc(N(C)C)n3)c2c1	ABL1 phosphorylated	binding	1 µM	81
C[C@@H](c1ccc(-n2cnc3c(N)ncnc32)cc1)N1CCc2nn(C)c(Cc3ccccc3)c2C1=O	Tyrosine-protein kinase ABL1, phosphorylated (ABL1, Homo sapiens, UniProt P00519, Q252H)	binding, competition with immobilised ligand	0.1 µM	72
CC(=O)N1CCC(c2ccc(C(=O)NC3=NCCN3)cc2C(F)(F)F)CC1	ABL1 non-phosphorylated	cell-free assay, competition with immobilised ligand	1 µM	95
O=C(c1ccc(Nc2ncc(Cl)c(-c3cc4ccccc4s3)n2)cc1)N1CCC(N2CCCC2)CC1	ABL1 F317I phosphorylated	binding, competition with immobilised ligand	1 µM	100
F[C@@H]1CCN(c2nccc(-c3cnn4ncccc34)n2)C1	Tyrosine-protein kinase ABL1 (ABL1, Homo sapiens, UniProt P00519, M351T)	binding	1 µM	100
COc1cccc(CNC(=O)c2nc3scc(COCc4ccc(C(=O)O)cc4)c3c(=O)[nH]2)c1	ABL1 Y253F phosphorylated	cell-free assay, competition with immobilised ligand	1 µM	84.6
